{"source": "paper PMC4165341", "about": "(ACS nano, 2011)", "key": {"[1]": {"target": "T1, mOR174-9 (mOR-EG), His-tagged, nanotube device (Mus musculus, UniProt Q920P2)", "T1 sequence (Q920P2 1-313)": "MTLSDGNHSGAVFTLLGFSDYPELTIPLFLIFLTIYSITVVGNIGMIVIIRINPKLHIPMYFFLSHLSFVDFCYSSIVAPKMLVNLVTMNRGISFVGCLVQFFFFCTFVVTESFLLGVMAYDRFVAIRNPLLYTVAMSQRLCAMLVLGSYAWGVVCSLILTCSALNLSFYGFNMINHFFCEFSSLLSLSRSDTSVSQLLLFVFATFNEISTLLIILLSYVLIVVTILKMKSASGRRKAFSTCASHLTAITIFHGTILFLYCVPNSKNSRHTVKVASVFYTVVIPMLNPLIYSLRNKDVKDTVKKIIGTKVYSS", "test": "carbon nanotube transistor current change", "type": "binding", "conditions": "digitonin micelle device; eugenol vapor in N2, 50% RH (2 ppm in Figure 2)", "how_it_was_run": "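Receptor solubilised from crude plasma membranes in 6.76 mM digitonin, captured on Ni-magnetic beads (1 h, 4 °C), eluted in 4.88 mM digitonin/acetate pH 4.0, readjusted to pH 8.0, used immediately. Back-gated nanotube transistors (on/off >1000) treated with 11.3 mM NTA-NH2 (2 h), then 11.3 mM NiCl2; receptor deposited 30 min, room temperature. Current recorded under computer-controlled humidity, temperature and vapor flow.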"}, "[2]": {"target": "T2, mOR256-17, His-tagged, nanotube device (Mus musculus, UniProt P23275)", "T2 sequence (P23275 1-312)": "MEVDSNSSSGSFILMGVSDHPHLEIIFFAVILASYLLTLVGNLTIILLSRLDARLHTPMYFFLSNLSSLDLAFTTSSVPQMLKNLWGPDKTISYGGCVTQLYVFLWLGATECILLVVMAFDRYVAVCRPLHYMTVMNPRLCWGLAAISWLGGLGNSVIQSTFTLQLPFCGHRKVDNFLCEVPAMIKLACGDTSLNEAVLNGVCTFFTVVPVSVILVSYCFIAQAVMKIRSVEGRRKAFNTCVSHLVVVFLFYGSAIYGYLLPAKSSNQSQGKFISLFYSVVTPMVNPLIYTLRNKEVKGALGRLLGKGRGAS", "test": "carbon nanotube transistor current change", "type": "binding", "conditions": "odorant vapor in N2, 50% RH, concentration not given"}}, "data": [{"smiles": "C=CCc1ccc(O)c(OC)c1", "note": "[eugenol]", "values": [{"measurement": "mOR 174-9 / micelle nanotube", "setting": "[1]", "result": "+20.9±4.6%"}, {"measurement": "mOR 256-17 / nanodisc nanotube", "setting": "[2]", "result": "+33.6±8.3%"}]}]}
